ChEMBL document CHEMBL1944521, “Amide-modified prenylcysteine based Icmt inhibitors: Structure-activity relationships, kinetic analysis and cellular characterization” (Bioorg Med Chem, 2012)
Active and inactive are the calls of the source. No cut-off for these calls is given here.

Key:
[1] = biological target: T1, Protein-S-isoprenylcysteine O-methyltransferase (Homo sapiens, UniProt O60725); experiment: Activity at His-tagged human Icmt membrane protein over-expressed in Saccharomyces cerevisiae 2766 using [14C]-SAM as substrate at 25 uM by scintillation counting
[2] = biological target: T1, Protein-S-isoprenylcysteine O-methyltransferase; experiment: Inhibition of His-tagged human Icmt membrane protein over-expressed in Saccharomyces cerevisiae 2766 using [14C]-SAM and N-acetyl-S-farnesyl-l-cysteine as substrate measured after 30 mins by scintillation counting
[3] = biological target: T1, Protein-S-isoprenylcysteine O-methyltransferase; experiment: Inhibition of His-tagged human Icmt membrane protein over-expressed in Saccharomyces cerevisiae 2766 using [14C]-SAM and N-acetyl-S-farnesyl-l-cysteine as substrate at 10 uM preincubated on ice and measured after 30 mins by scintillation counting
[4] = biological target: T1, Protein-S-isoprenylcysteine O-methyltransferase; experiment: Inhibition of Icmt in TCR-stimulated human Jurkat T cells assessed as inhibition of Ras-mediated Erk activation at 25 uM after 24 hrs by immunoblot analysis relative to control; type: cell-based
How it was run: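 Jurkat cells were treated 24 h with compound (25 μM), vehicle or simvastatin (36.7 μM), then held with anti-CD-3ε (20 μg/mL) 15 min on ice and stimulated 10 min at 37 °C. Triton lysates were run on 6–15% gels and immunoblotted for phospho-Erk, with GAPDH as loading control. Bands were quantified by densitometry relative to control; three independent experiments.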

[5] = biological target: T1, Protein-S-isoprenylcysteine O-methyltransferase; experiment: Inhibition of Icmt in TCR-stimulated human Jurkat T cells assessed as inhibition of Ras activation at 25 uM after 24 hrs by immunoblot analysis; type: cell-based
How it was run: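 Jurkat cells were treated 24 h with compound (25 μM), vehicle or simvastatin (36.7 μM), then held with anti-CD-3ε (20 μg/mL) 15 min on ice and stimulated 10 min at 37 °C. GTP-Ras was pulled down from NP40 lysates on GST-RBD glutathione beads (30 min, 4 °C) and immunoblotted with anti-pan-Ras. Bands were quantified by densitometry; three independent experiments.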

[6] = biological target: T1, Protein-S-isoprenylcysteine O-methyltransferase; experiment: Inhibition of Icmt-mediated GFP-K-Ras membrane localization in human Jurkat T cells at 0.1 uM after 24 hrs by fluorescent microscopic analysis; type: cell-based
How it was run: (§1)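 Jurkat E6.1 cells were electroporated with 20 μg GFP-K-Ras, then treated 24 h at 37 °C with DMSO, simvastatin (20 μM) or compound (0.1, 1, 10 μM). Cells were put on polylysine coverslips, fixed in 3% formaldehyde and viewed by fluorescence microscopy. Localization was scored visually as normal, partial or complete mislocalization in random fields of 100 cells; three independent experiments.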

[7] = biological target: T1, Protein-S-isoprenylcysteine O-methyltransferase; experiment: Competitive inhibition of His-tagged human Icmt membrane protein over-expressed in Saccharomyces cerevisiae 2766 using [14C]-SAM and N-acetyl-S-farnesyl-l-cysteine as substrate measured after 30 mins by scintillation counting
How it was run: (§2)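 Mode of inhibition: AFC concentration varied at fixed inhibitor levels in the His-hIcmt vapor diffusion assay (14C-SAM, 30 °C, 30 min). Three trials per inhibitor concentration were averaged and plotted as Lineweaver-Burk. KIC and KIU were derived from IC50 by Cheng–Prusoff as adapted by Cer et al.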

[8] = biological target: T1, Protein-S-isoprenylcysteine O-methyltransferase; experiment: Inhibition of Icmt-mediated GFP-K-Ras membrane localization in human Jurkat T cells at 10 uM after 24 hrs by fluorescent microscopic analysis; type: cell-based; how it was run: as §1
[9] = biological target: T1, Protein-S-isoprenylcysteine O-methyltransferase; experiment: Noncompetitive inhibition of His-tagged human Icmt membrane protein over-expressed in Saccharomyces cerevisiae 2766 using [14C]-SAM and N-acetyl-S-farnesyl-l-cysteine as substrate measured after 30 mins by scintillation counting; how it was run: as §2

T1 sequence (O60725 whole entry): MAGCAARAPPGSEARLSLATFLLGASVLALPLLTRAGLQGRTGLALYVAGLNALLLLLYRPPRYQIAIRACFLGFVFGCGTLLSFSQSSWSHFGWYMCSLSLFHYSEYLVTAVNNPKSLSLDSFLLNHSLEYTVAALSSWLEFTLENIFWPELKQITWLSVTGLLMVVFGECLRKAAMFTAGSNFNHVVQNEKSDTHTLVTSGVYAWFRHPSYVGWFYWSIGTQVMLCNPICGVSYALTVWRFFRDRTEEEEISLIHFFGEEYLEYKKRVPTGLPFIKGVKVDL

| SMILES | Activity [1] | IC50 ([2]; read-out: IC50) | inhibition [3] | also measured |
| --- | --- | --- | --- | --- |
| CC(C)=CCC/C(C)=C/CC/C(C)=C/CSC[C@H](NC(=O)c1cccc(Oc2ccccc2)c1)C(=O)O | inactive | 22.6 µM | – | – |
| CC(C)=CCC/C(C)=C/CC/C(C)=C/CSC[C@H](NC(=O)c1ccccc1Cc1ccccc1)C(=O)O | inactive | 38 µM | Active | – |
| CC(C)=CC/C(=C/CSC[C@H](NC(=O)c1ccccc1Oc1ccccc1)C(=O)O)CCc1ccc(-c2ccccc2)cc1 | – | 2.5 µM | – | fold change (FC) [4]: 3; inhibition [5]: Active; inhibition [6]: 35%; Kic [7]: 0.5 µM; inhibition [8]: 75%; Kiuc [9]: 1.9 µM |
| CC(C)=CCC/C(C)=C/CC/C(C)=C/CSC[C@H](NC(=O)c1ccc(Oc2ccccc2)cc1)C(=O)O | inactive | 63 µM | – | – |
| CC(C)=CCC/C(C)=C/CC/C(C)=C/CC/C(C)=C/CSC[C@H](NC(=O)c1ccccc1Oc1ccccc1)C(=O)O | inactive | 38 µM | – | – |
| CC(C)=CCC/C(C)=C/CC/C(C)=C/CSC[C@H](NC(=O)c1cccc2c1oc1ccccc12)C(=O)O | inactive | 58 µM | Active | – |
| CC(C)=CCC/C(C)=C/CC/C(C)=C/CSC[C@@H](C(=O)O)N(C)C(=O)c1ccccc1Oc1ccccc1 | inactive | 6.7 µM | Active | – |
| CCCCCCCCCCCSC[C@H](NC(=O)c1ccccc1Oc1ccccc1)C(=O)O | inactive | 210 µM | Active | – |
| CC(C)=CCC/C(C)=C/CC/C(C)=C/CSC[C@H](NC(=O)c1ccccc1COCc1ccccc1)C(=O)O | inactive | 49 µM | Active | – |
| CC(=O)N[C@@H](CSC/C=C(\C)CC/C=C(\C)CCC=C(C)C)C(=O)O | – | – | – | IC50 [2]: Not Active |
| CC(C)=CCC/C(C)=C/CC/C(C)=C/CSC[C@H](NC(=O)c1ccccc1COc1ccccc1)C(=O)O | inactive | 75 µM | Active | – |
| CC(C)=CCC/C(C)=C/CC/C(C)=C/CSC[C@H](NC(=O)c1ccccc1Sc1ccccc1)C(=O)O | inactive | 14.7 µM | Active | – |
| CC(C)=CCC/C(C)=C/CC/C(C)=C/CSC[C@H](NC(=O)c1ccccc1Oc1ccccc1)C(=O)O | – | 6.2 µM | – | Kic [7]: 1.4 µM; Kiuc [9]: 4.8 µM |
| CC(C)=CCC/C(C)=C/CC/C(C)=C/CSC[C@@H](NC(=O)c1ccccc1Oc1ccccc1)C(=O)O | inactive | 7.8 µM | Active | – |
| CC(C)=CCC/C(C)=C/CC/C(C)=C/CSC[C@H](NC(=O)c1ccccc1OCc1ccccc1)C(=O)O | inactive | 13.4 µM | Active | – |
